{
  "source": "ChEMBL document CHEMBL3826901",
  "about": "“Design, synthesis, and mode of action studies of a mitomycin tetramer inducing double activations with a single probe” (Bioorg Med Chem, 2016)",
  "key": {"Escherichia coli [1]": {"system": "Escherichia coli", "test": "Induction of interstrand cross-linking in EcoR1-linearized Escherichia coli pBR322 plasmid DNA at 0.10 mM after 2 hrs using 5 equiv of Et3P by ethidium bromide staining based alkaline agarose gel electrophoresis", "outline": "(§1)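 EcoRI-linearized pBR322 DNA in aqueous Tris-HCl pH 7.4 was N2-deaerated for 15 min. Mitomycin (from 5 mM DMSO stock) and Et3P (5 equiv) were added, then incubated 2 h at room temperature. Purified DNA was run on a denaturing alkaline agarose gel (40 mM NaOH, 1 mM EDTA) with a HindIII-digested λ marker. The gel was neutralized and ethidium bromide-stained, and the cross-linked band quantified.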"}, "[2]": {"test": "Prodrug activation in Tris HCl methanolic solution at 0.03 mM at pH 7.4 using 5 equiv of Et3P by UV-visible spectrophotometry", "details": "buffer, pH 7.4, 30 µM", "outline": "(§2)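 Mitomycin (from 1.0 mM methanolic stock) was in 0.1 M Tris-HCl methanolic buffer, 'pH' 7.4, at 25 °C. Nucleophile was added from methanolic stock (final 0.06–1.5 mM). UV-vis scans (200–500 nm) ran beyond two half-lives. Pseudo-first-order kobs and t1/2 were derived from 370 nm absorbance. Final 'pH' was within ±0.1 units. Runs were in duplicate and averaged.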"}, "[3]": {"test": "Prodrug activation in Tris HCl methanolic solution at 0.015 mM at pH 7.4 using 10 equiv of L-DTT by UV-visible spectrophotometry", "details": "buffer, pH 7.4, 15 µM", "outline": "as §2"}, "[4]": {"test": "Prodrug activation in Tris HCl methanolic solution assessed as half-life at 0.015 mM at pH 7.4 using 5 equiv of Et3P by UV-visible spectrophotometry", "details": "buffer, pH 7.4, 15 µM", "outline": "as §2"}, "Escherichia coli [5]": {"system": "Escherichia coli", "test": "Induction of interstrand cross-linking in EcoR1-linearized Escherichia coli pBR322 plasmid DNA at 0.20 mM after 2 hrs using 5 equiv of Et3P by ethidium bromide staining based alkaline agarose gel electrophoresis", "outline": "as §1"}, "[6]": {"test": "Prodrug activation in Tris HCl methanolic solution assessed as half-life at 0.015 mM at pH 7.4 using 20 equiv of Et3P by UV-visible spectrophotometry", "details": "buffer, pH 7.4, 15 µM", "outline": "as §2"}, "[7]": {"test": "Prodrug activation in Tris HCl methanolic solution assessed as half-life at 0.015 mM at pH 7.4 using 50 equiv of Et3P by UV-visible spectrophotometry", "details": "buffer, pH 7.4, 15 µM", "outline": "as §2"}, "[8]": {"test": "Prodrug activation in Tris HCl methanolic solution at 0.015 mM at pH 7.4 using 5 equiv of Et3P by UV-visible spectrophotometry", "details": "buffer, pH 7.4, 15 µM", "outline": "as §2"}, "[9]": {"test": "Prodrug activation in Tris HCl methanolic solution assessed as half-life at 0.015 mM at pH 7.4 using 10 equiv of L-DTT by UV-visible spectrophotometry", "details": "buffer, pH 7.4, 15 µM", "outline": "as §2"}, "[10]": {"test": "Prodrug activation in Tris HCl methanolic solution assessed as half-life at 0.015 mM at pH 7.4 using 20 equiv of L-DTT by UV-visible spectrophotometry", "details": "buffer, pH 7.4, 15 µM", "outline": "as §2"}, "Escherichia coli [11]": {"system": "Escherichia coli", "test": "Induction of interstrand cross-linking in EcoR1-linearized Escherichia coli pBR322 plasmid DNA at 0.050 mM after 2 hrs using 5 equiv of Et3P by ethidium bromide staining based alkaline agarose gel electrophoresis", "outline": "as §1"}, "[12]": {"test": "Prodrug activation in Tris HCl methanolic solution at 0.015 mM at pH 7.4 using 20 equiv of GSH by UV-visible spectrophotometry", "details": "buffer, pH 7.4, 15 µM", "outline": "as §2"}, "[13]": {"test": "Prodrug activation in Tris HCl methanolic solution assessed as half-life at 0.015 mM at pH 7.4 using 20 equiv of GSH by UV-visible spectrophotometry", "details": "pH 7.4, 15 µM", "outline": "as §2"}, "Escherichia coli [14]": {"system": "Escherichia coli", "test": "Induction of interstrand cross-linking in EcoR1-linearized Escherichia coli pBR322 plasmid DNA at 0.025 mM after 2 hrs using 5 equiv of Et3P by ethidium bromide staining based alkaline agarose gel electrophoresis", "outline": "as §1"}, "[15]": {"test": "Prodrug activation in Tris HCl methanolic solution at 0.015 mM at pH 7.4 using 20 equiv of L-DTT by UV-visible spectrophotometry", "details": "buffer, pH 7.4, 15 µM", "outline": "as §2"}, "[16]": {"test": "Prodrug activation in Tris HCl methanolic solution at 0.015 mM at pH 7.4 using 50 equiv of Et3P by UV-visible spectrophotometry", "details": "buffer, pH 7.4, 15 µM", "outline": "as §2"}, "[17]": {"test": "Prodrug activation in Tris HCl methanolic solution at 0.015 mM at pH 7.4 using 20 equiv of Et3P by UV-visible spectrophotometry", "details": "buffer, pH 7.4, 15 µM", "outline": "as §2"}, "[18]": {"test": "Prodrug activation in Tris HCl methanolic solution at 0.015 mM at pH 7.4 using 10 equiv of Et3P by UV-visible spectrophotometry", "details": "buffer, pH 7.4, 15 µM", "outline": "as §2"}, "[19]": {"test": "Prodrug activation in Tris HCl methanolic solution assessed as half-life at 0.015 mM at pH 7.4 using 10 equiv of Et3P by UV-visible spectrophotometry", "details": "buffer, pH 7.4, 15 µM", "outline": "as §2"}, "[20]": {"test": "Prodrug activation in Tris HCl methanolic solution at pH 7.4 using 5 equiv of Et3P by UV-visible spectrophotometry", "details": "buffer"}, "[21]": {"test": "Prodrug activation in Tris HCl methanolic solution at 0.030 mM at pH 7.4 using 10 equiv of Et3P by UV-visible spectrophotometry", "details": "buffer, pH 7.4, 30 µM", "outline": "as §2"}},
  "data": [
    {"smiles": "CO[C@@]12[C@H](COC(N)=O)C3=C(C(=O)C(C)=C(NCC(O)CNC4=C(C)C(=O)C5=C(C4=O)[C@@H](COC(N)=O)[C@@]4(OC)[C@H]6N[C@H]6CN54)C3=O)N1C[C@@H]1N[C@@H]12", "note": "(some centres undefined)", "values": [
      {"measurement": "Activity", "setting": "Escherichia coli [1]", "value": 5, "unit": "%"},
      {"measurement": "Drug metabolism", "setting": "[2]", "value": "metabolite_notdetected"}
    ]},
    {"smiles": "CO[C@@]12[C@H](COC(N)=O)C3=C(C(=O)C(C)=C(NCC(CNC4=C(C)C(=O)C5=C(C4=O)[C@@H](COC(N)=O)[C@@]4(OC)[C@H]6N[C@H]6CN54)SSC(CNC4=C(C)C(=O)C5=C(C4=O)[C@@H](COC(N)=O)[C@@]4(OC)[C@H]6N[C@H]6CN54)CNC4=C(C)C(=O)C5=C(C4=O)[C@@H](COC(N)=O)[C@@]4(OC)[C@H]6N[C@H]6CN54)C3=O)N1C[C@@H]1N[C@@H]12", "note": "(some centres undefined)", "values": [
      {"measurement": "K", "setting": "[3]", "value": 0.69, "unit": "day⁻¹"},
      {"measurement": "t1/2", "setting": "[4]", "value": 23, "unit": "h"},
      {"measurement": "Activity", "setting": "Escherichia coli [5]", "value": 68, "unit": "%"},
      {"measurement": "t1/2", "setting": "[6]", "value": 5.76, "unit": "h"},
      {"measurement": "t1/2", "setting": "[7]", "value": 2.4, "unit": "h"},
      {"measurement": "K", "setting": "[8]", "value": 0.72, "unit": "day⁻¹"},
      {"measurement": "t1/2", "setting": "[9]", "value": 24, "unit": "h"},
      {"measurement": "t1/2", "setting": "[10]", "value": 12.7, "unit": "h"},
      {"measurement": "Activity", "setting": "Escherichia coli [11]", "value": 41, "unit": "%"},
      {"measurement": "K", "setting": "[12]", "value": 1, "unit": "day⁻¹"},
      {"measurement": "t1/2", "setting": "[13]", "value": 16.6, "unit": "h"},
      {"measurement": "Activity", "setting": "Escherichia coli [14]", "value": 17, "unit": "%"},
      {"measurement": "K", "setting": "[15]", "value": 1.3, "unit": "day⁻¹"},
      {"measurement": "K", "setting": "[16]", "value": 6.9, "unit": "day⁻¹"},
      {"measurement": "Activity", "setting": "Escherichia coli [1]", "value": 51, "unit": "%"},
      {"measurement": "K", "setting": "[17]", "value": 2.9, "unit": "day⁻¹"},
      {"measurement": "K", "setting": "[18]", "value": 1.3, "unit": "day⁻¹"},
      {"measurement": "t1/2", "setting": "[19]", "value": 12.7, "unit": "h"}
    ]},
    {"smiles": "CO[C@@]12[C@H](COC(N)=O)C3=C(C(=O)C(C)=C(N)C3=O)N1C[C@@H]1N[C@@H]12", "note": "[MITOMYCIN]", "values": [
      {"measurement": "Activity", "setting": "Escherichia coli [5]", "value": 2, "unit": "%"},
      {"measurement": "Drug metabolism", "setting": "[20]", "value": "metabolite_notdetected"}
    ]},
    {"smiles": "CO[C@@]12[C@H](COC(N)=O)C3=C(C(=O)C(C)=C(NCC4CCC(CNC5=C(C)C(=O)C6=C(C5=O)[C@@H](COC(N)=O)[C@@]5(OC)[C@H]7N[C@H]7CN65)SS4)C3=O)N1C[C@@H]1N[C@@H]12", "note": "(some centres undefined)", "values": [
      {"measurement": "Activity", "setting": "Escherichia coli [1]", "value": 40.5, "unit": "%"},
      {"measurement": "K", "setting": "[21]", "value": 1.35, "unit": "day⁻¹"}
    ]}
  ]
}
